This note sets out measurements from ChEMBL document CHEMBL1949507, “Synthesis and biological evaluation of [6]-gingerol analogues as transient receptor potential channel TRPV1 and TRPA1 modulators” (Bioorg Med Chem Lett, 2012).

Holding throughout (type): functional, cell-based
Experiment [1] concerns the target T1, Transient receptor potential cation channel subfamily V member 1 (Homo sapiens, UniProt Q8NER1). The experiment can be described thus: Agonist activity at human TRPV1 ion channel expressed in HEK293 cells assessed as calcium influx by fluo-4-Am-based fluorimetry relative to ionomycin.
The target of experiment [2] is T1, Transient receptor potential cation channel subfamily V member 1. The experiment can be described thus: Agonist activity at human TRPV1 ion channel expressed in HEK293 cells assessed as calcium influx by fluo-4-Am-based fluorimetry.
Experiment [3] shares this target. Briefly: Antagonist activity at human TRPV1 ion channel expressed in HEK293 cells assessed as inhibition of capsaicin-induced calcium influx incubated for 5 mins prior to capsicin-induction by fluo-4-AM-based fluorimetry. The method in brief: (§1)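 Stably transfected HEK293 (human TRPV1 or rat TRPA1) were loaded with Fluo-4-AM, washed in Tyrode's buffer and read by spectrofluorimetry (ex 488/em 516 nm). […] Inhibition of the agonist-evoked [Ca2+]i rise was recorded, giving IC50.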

For experiment [4], the target named is Transient receptor potential cation channel subfamily A member 1 (Rattus norvegicus) (UniProt Q6RI86). The experiment can be described thus: Agonist activity at rat TRPA1 ion channel expressed in HEK293 cells assessed as calcium influx by fluo-4-Am-based fluorimetry relative to allyl isothiocyanate.
Experiment [5] has as its target T2, Transient receptor potential cation channel subfamily A member 1 (Rattus norvegicus, UniProt Q6RI86). Briefly: Agonist activity at rat TRPA1 ion channel expressed in HEK293 cells assessed as calcium influx by fluo-4-Am-based fluorimetry.
Experiment [6] addresses T2, Transient receptor potential cation channel subfamily A member 1. Briefly: Antagonist activity at rat TRPA1 ion channel expressed in HEK293 cells assessed as inhibition of AITC-induced calcium influx incubated for 5 mins prior to AITC-induction by fluo-4-AM-based fluorimetry. The essentials: as §1
Experiment [7] has as its target Transient receptor potential cation channel subfamily A member 1 (Rattus norvegicus) (UniProt Q6RI86). The experiment can be described thus: Agonist activity at rat TRPA1 ion channel expressed in HEK293 cells assessed as calcium influx by fluo-4-Am-based fluorimetry relative to ionomycin. The essentials:
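HEK293 cells stably transfected with rat TRPA1 cDNA, loaded with Fluo-4-AM in EMEM, washed twice in Tyrode's buffer and read in a spectrofluorimeter cuvette (ex 488 nm, em 516 nm). [Ca2+]i was measured before and after adding various concentrations of test compound. Responses in non-transfected wild-type HEK293 cells served as baseline and were subtracted from transfected-cell values.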

T1 sequence (Q8NER1 whole entry): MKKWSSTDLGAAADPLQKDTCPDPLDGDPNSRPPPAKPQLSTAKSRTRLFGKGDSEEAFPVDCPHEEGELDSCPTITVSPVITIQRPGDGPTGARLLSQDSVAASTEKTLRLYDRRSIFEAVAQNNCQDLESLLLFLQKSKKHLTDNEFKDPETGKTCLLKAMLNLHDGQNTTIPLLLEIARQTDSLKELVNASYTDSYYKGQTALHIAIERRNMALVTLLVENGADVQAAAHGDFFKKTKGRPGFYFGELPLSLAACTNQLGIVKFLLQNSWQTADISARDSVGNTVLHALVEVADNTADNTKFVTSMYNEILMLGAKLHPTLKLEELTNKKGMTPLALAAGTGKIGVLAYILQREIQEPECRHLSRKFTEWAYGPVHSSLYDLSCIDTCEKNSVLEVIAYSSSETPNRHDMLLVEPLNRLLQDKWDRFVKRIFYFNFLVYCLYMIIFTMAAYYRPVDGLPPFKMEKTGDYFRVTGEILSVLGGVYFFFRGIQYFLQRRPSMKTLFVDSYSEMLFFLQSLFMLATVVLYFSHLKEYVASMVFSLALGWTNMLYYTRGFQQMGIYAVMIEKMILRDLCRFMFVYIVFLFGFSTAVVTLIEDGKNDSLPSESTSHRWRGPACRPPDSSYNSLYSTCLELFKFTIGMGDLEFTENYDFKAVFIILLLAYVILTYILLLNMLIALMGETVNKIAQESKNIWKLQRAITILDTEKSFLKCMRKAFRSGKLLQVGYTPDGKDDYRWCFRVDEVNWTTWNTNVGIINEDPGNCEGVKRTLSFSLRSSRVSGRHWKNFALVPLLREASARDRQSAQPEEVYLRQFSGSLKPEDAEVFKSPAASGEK
Transient receptor potential cation channel subfamily A member 1 (Rattus norvegicus), sequence (Q6RI86 whole entry): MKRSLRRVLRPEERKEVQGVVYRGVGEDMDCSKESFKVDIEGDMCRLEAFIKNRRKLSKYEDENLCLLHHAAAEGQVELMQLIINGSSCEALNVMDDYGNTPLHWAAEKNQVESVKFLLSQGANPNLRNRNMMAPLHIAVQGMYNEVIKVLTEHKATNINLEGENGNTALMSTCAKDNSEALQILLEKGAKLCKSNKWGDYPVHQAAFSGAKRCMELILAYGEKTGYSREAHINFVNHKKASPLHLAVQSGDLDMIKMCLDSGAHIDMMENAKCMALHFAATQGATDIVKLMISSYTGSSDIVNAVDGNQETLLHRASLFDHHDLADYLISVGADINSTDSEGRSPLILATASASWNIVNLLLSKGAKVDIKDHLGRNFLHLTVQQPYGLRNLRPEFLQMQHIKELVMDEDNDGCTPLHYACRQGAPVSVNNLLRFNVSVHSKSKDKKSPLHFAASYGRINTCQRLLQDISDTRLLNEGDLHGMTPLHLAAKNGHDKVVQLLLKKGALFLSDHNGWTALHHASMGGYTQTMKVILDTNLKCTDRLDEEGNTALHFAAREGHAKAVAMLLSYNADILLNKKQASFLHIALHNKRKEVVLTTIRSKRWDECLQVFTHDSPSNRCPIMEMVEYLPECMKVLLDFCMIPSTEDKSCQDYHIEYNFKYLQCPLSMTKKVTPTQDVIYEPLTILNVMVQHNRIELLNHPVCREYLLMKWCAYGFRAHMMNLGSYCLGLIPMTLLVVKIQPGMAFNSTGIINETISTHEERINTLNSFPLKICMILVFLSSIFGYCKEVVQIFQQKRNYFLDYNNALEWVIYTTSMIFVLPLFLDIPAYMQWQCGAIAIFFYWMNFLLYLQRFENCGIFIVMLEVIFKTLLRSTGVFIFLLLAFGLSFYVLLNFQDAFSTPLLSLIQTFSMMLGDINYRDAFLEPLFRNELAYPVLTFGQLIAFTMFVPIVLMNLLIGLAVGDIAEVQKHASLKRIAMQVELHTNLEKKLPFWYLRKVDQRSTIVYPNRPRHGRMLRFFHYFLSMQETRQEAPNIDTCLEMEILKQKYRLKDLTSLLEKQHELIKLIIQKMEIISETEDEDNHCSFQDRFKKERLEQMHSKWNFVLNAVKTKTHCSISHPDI
T2 sequence (Q6RI86 whole entry): as above

As usually defined, the EC50 is the concentration needed to bring the measured effect to its halfway point. Broadly, the IC50 is the midpoint of a concentration-inhibition curve. With `CCCCCC(O)CC(=O)CCc1ccc(O)c(OC)c1` (racemic), the Efficacy in experiment [1] stood at 51.4%; in experiment [4], 11.4%. Also, the EC50 in experiment [2] came to 3.3 µM; in experiment [5], 10.4 µM. For the same compound, the half-maximal inhibitory concentration (IC50) was 5 µM in experiment [3] and above 100 µM in experiment [6].

Take `CCCCCC(O)CC(=O)CCc1cc(C(C)C)c(O)cc1C` (stereo not given): the figures for the Efficacy in experiment [1] and in experiment [4] were below 10% and 78.2%, respectively. Further, the half-maximal inhibitory concentration (IC50) in experiment [3] came to 4.8 µM; in experiment [6] it was 3.9 µM. In addition, the concentration for a half-maximal effect (EC50) in experiment [5] was found to be 1.1 µM.

In the case of `CC(C)c1cc(CCC(=O)CC(O)Cc2ccccc2)cc(C(C)C)c1O` (stereo not given), the Efficacy in experiment [1] and in experiment [4] was below 10% throughout. Further, the IC50 in experiment [3] was above 50 µM.

`O=C(CCc1ccc(O)cc1)CC(O)CCCCCCc1ccccc1` (stereo not given): the Efficacy in experiment [1] was 43%; in experiment [4], below 10%. For the same compound, in experiment [2], the EC50 turned out to be 14.6 µM. For the same compound, the concentration for half-maximal inhibition (IC50) in experiment [3] is 9.4 µM; in experiment [6] it was 15.8 µM.

As to `CCCCC/C=C/C(=O)CCc1ccc(O)c(OC)c1` [SHOGAOL], the Efficacy in experiment [1] worked out at 79.2%; in experiment [4], 91.1%. Further, the half-maximal effective concentration (EC50) in experiment [2] was determined as 0.32 µM; in experiment [5], 16 µM. Further, the IC50 in experiment [3] came out at 0.29 µM; in experiment [6], 16.7 µM.

Turning to `COc1cc(CCC(=O)CC(O)CCCCCCc2ccccc2)ccc1O` (stereo not given), the Efficacy was 60% in experiment [1] and below 10% in experiment [4]. The 50% effective concentration (EC50) in experiment [2] is 0.11 µM. In addition, the IC50 in experiment [3] turned out to be 0.11 µM; in experiment [6], 38.2 µM.

Consider `COc1cc(CNC(=O)CCCC/C=C/C(C)C)ccc1O`, for which the Efficacy in experiment [4] was found to be 100%.

With `O=C(CCc1ccccc1)CC(O)Cc1ccccc1` (stereo not given), the figures for the Efficacy in experiment [1] and in experiment [4] were below 10% and 17.5%, respectively. Also, the values for the half-maximal inhibitory concentration (IC50) in experiment [3] and in experiment [6] were above 50 µM and 4.5 µM, respectively.

For `O=C(CCc1ccccc1)CC(O)CCCCCCc1ccccc1` (stereo not given), the Efficacy in experiment [1] and in experiment [4] was below 10% in each case. For the same compound, the half-inhibitory concentration (IC50) in experiment [3] was above 10 µM.

Regarding `CCCCCC(O)CC(=O)CCc1ccccc1` (stereo not given), the Efficacy in experiment [1] and in experiment [4] was below 10% in each case. The IC50 in experiment [3] was above 50 µM; in experiment [6], 56.1 µM.

Take `Cc1cc(O)c(C(C)C)cc1CCC(=O)CC(O)CCCCCCc1ccccc1` (stereo not given): the Efficacy in experiment [1] is 33.5%; in experiment [4], 163%. In addition, the half-maximal effective concentration (EC50) came to 0.5 µM in experiment [2] and 22.1 µM in experiment [5]. Also, the figures for the IC50 in experiment [3] and in experiment [6] were 1.3 µM and 14.3 µM, respectively.

In the case of `O=C(/C=C/CCCCCCc1ccccc1)CCc1ccc(O)cc1`, the figures for the Efficacy in experiment [1] and in experiment [4] were 19.7% and 89.2%, respectively. Also, the EC50 worked out at 0.1 µM in experiment [2] and 2.2 µM in experiment [5]. The 50% inhibitory concentration (IC50) in experiment [3] turned out to be 1.2 µM; in experiment [6], 2.3 µM.

Consider `CCCCCC(O)CC(=O)CCc1ccc2c(c1)OCO2` (stereo not given), for which the Efficacy in experiment [1] and in experiment [4] was below 10% in each case. Besides, the 50% inhibitory concentration (IC50) in experiment [3] and in experiment [6] was above 100 µM each time.

For `O=C(CCc1ccc2c(c1)OCO2)CC(O)Cc1ccccc1` (stereo not given), the Efficacy in experiment [1] is below 10%; in experiment [4], 16.5%. The IC50 in experiment [3] is above 50 µM; in experiment [6], 14.4 µM.

For the compound `COc1cc(CCC(=O)CC(O)Cc2ccccc2)ccc1O` (stereo not given), the Efficacy was 56.9% in experiment [1] and below 10% in experiment [4]. The EC50 in experiment [2] came out at 14.3 µM. In addition, the half-maximal inhibitory concentration (IC50) in experiment [3] worked out at 13.2 µM; in experiment [6] it was 97.8 µM.

Turning to `O=C(CCc1ccc(O)cc1)CC(O)Cc1ccccc1` (stereo not given), the Efficacy was 10.8% in experiment [1] and 131% in experiment [4]. Also, the EC50 in experiment [2] is 1 µM; in experiment [5], 10.7 µM. The results for the IC50 in experiment [3] and in experiment [6] were 33.5 µM and 35.1 µM, respectively.

Take `CCCCCC(O)CC(=O)CCc1cc(C(C)C)c(O)c(C(C)C)c1` (stereo not given): the Efficacy in experiment [1] was below 10%; in experiment [4], 63.6%. Also, the IC50 in experiment [3] is above 50 µM; in experiment [6], 2.8 µM. Further, the EC50 in experiment [5] worked out at 2.1 µM.

Take `CC(C)c1cc(CCC(=O)CC(O)CCCCCCc2ccccc2)cc(C(C)C)c1O` (stereo not given): the Efficacy in experiment [1] and in experiment [4] was below 10% each time. Also, the IC50 was above 10 µM in experiment [3] and 11.1 µM in experiment [6].

In the case of `Cc1cc(O)c(C(C)C)cc1CCC(=O)CC(O)Cc1ccccc1` (stereo not given), the Efficacy in experiment [1] was below 10%; in experiment [4] it was 51.3%. In addition, the IC50 in experiment [3] was determined as 35.3 µM; in experiment [6] it was 39.7 µM. For the same compound, in experiment [5], the half-maximal effective concentration (EC50) amounted to 3.5 µM.

For the compound `O=C(CCc1ccc2c(c1)OCO2)CC(O)CCCCCCc1ccccc1` (stereo not given), in experiment [3], the IC50 is above 10 µM.

Turning to `C=CCN=C=S`, in experiment [7], the Efficacy was 41.8%.

In the case of `CCCCCC(O)CC(=O)CCc1ccc(O)cc1` (stereo not given), the Efficacy in experiment [1] was determined as 23.6%; in experiment [4], 114%. The EC50 in experiment [2] amounted to 1.2 µM; in experiment [5], 8.4 µM. Besides, the figures for the half-maximal inhibitory concentration (IC50) in experiment [3] and in experiment [6] were 10.5 µM and 22.6 µM, respectively.
